A short description of series [1]: Biosurfactant activity assessed as Critical micelle concentration of compound. The format is physicochemical.
A short description of series [2]: Biosurfactant activity assessed as reduction in surface tension of aqueous solution at 10 to 1200 ug/ml by ring method. In kind it is functional. In outline:
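Surface tension of aqueous solutions (10−1200 μg/mL) measured by the ring method on a Du Noüy tensiometer with a platinum ring at 25 °C, in triplicate. The instrument was calibrated against pure H2O before each set. CMC was taken from the breakpoint of the surface tension versus log bulk concentration curve.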

Series [3] concerns Amphibalanus amphitrite. Briefly: Antifouling activity against Amphibalanus amphitrite at 0.88 ug/ml. The format is functional, organism-based.
Series [4] in a line: Biosurfactant activity assessed as diameter of clear zone at 10 mg/ml by oil displacement assay. The format is functional. The method in brief: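 Oil displacement assay as an indirect measure of surface activity: sample tested at 10 mg/mL and the clear-zone diameter measured. SDS and pluronic F-68 were run at the same concentration for reference.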
Series [5] has as its system MCF7. The experiment in a line: Cytotoxicity against human MCF7 cells incubated for 72 hrs by MTT assay. The format is functional, cell-based. The settings on record: MCF7, 72 h. Background: Formazan colour is commonly taken as a measure of viable cells.

The structures appear in SMILES notation. The source made the active and inactive calls. The rule behind the calls is not given here. Some results are limits rather than exact numbers.

A word on the IC50: it is the point on the concentration scale where inhibition reaches its midpoint. Higher therefore signals weaker potency in that assay.

`COC[C@@H](CO)N(C)C(=O)CC/C=C/CCCC[C@H](Cl)CCCCCCCCCl`: the CMC in series [1] is on record as 0.34 mM. Moreover, the outcome in series [2] was Active.

Turning to `CCCCCCCCCCCCCCC/C=C(\C)C(=O)N[C@@H](CO)COC`, the outcome in series [3] and in series [2] was Active. Also, the CMC in series [1] was found to be 0.78 mM.

As to `CCCCCCCCCCCCOS(=O)(=O)[O-].[Na+]`, the Activity in series [4] was found to be 84 mm.

As to `COC[C@@H](COC(C)=O)N(C)C(=O)CC/C=C/CCCC[C@H](Cl)CCCCCCCCCl`, in series [4], the Activity worked out at 90 mm. Moreover, the IC50 in series [5] was greater than 10 µg/mL.

Take `CCCCCCCCC(Cl)CCCC/C=C/CCC(=O)N(C)[C@H](CO)COC` (stereo not given in full): the IC50 in series [5] is greater than 10 µg/mL.

Take `COC[C@@H](COC(C)=O)N(C)C(=O)CC/C=C/CCCCC(Cl)CCCCCCCC(Cl)Cl` (stereo not given in full): the IC50 in series [5] is greater than 10 µg/mL.

(Values after ChEMBL document CHEMBL4619761, “Biosurfactants from Marine Cyanobacteria Collected in Sabah, Malaysia” (J Nat Prod, 2020).)
